LYP act = activators of human LYP (PTPN22) phosphatase. recombinant LYP, DiFMUP fluorescence; 0 = plate median, 100 = signal doubled. activation, % at 2 µM. AID 697. 96,000 tested, 0.11% active. Q9Y2R2;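 active means activation at 2 µM above a set limit, the mean plus 5 SD, cut at about 37% in these data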
PLK1 kinase inh = blocks human PLK1 kinase activity; inhibition, % at 10 µM; AID 619; P53350; 97,000 tested, 0.53% active; recombinant PLK1 kinase, TR-FRET peptide phosphorylation;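 active means inhibition of 50% or more in the single-concentration screen; inactive means inhibition below 50%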;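 further: 0% = DMSO max control and 100% = H-89 dihydrochloride min control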
PLAP activator = activators of human placental alkaline phosphatase; 96,000 tested, 1.2% active; activation fold at 20 µM; purified PLAP enzyme, luminescent substrate read-out; active compounds read high; AID 696; in the data active means activation fold above about 2
Plk1 PBD FP = Plk1 (human) PBD binding inhibition. AID 693. Plk1 PBD phosphopeptide binding, fluorescence polarization. inhibition, %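 (tested at about 20 µM)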. P53350. 97,000 tested, 0.13% active; in the data active means inhibition above about 34%, passing the limit was not always enough
Rev-RRE block = inhibitors of HIV-1 Rev-RRE RNA interaction; inhibition, % at 8 µM; Rev peptide-RRE RNA binding, FRET; 97,000 tested, 0.79% active;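 active means inhibition above the screen-wide mean plus 3 SD, cut at about 35% in these data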;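 further: 0% = median DMSO wells and 100% = median Neomycin B control wells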
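System: Cy5-labelled duplex RRE RNA binding fluorescein-labelled HIV Rev peptide; Signal: fluorescein-to-Cy5 FRET, 480 nm excitation; Also added: labelled Rev peptide; Compound: one concentration, 8 µM nominal; Buffer or medium: HEPES pH 7.5 salt buffer with EDTA; Read-out: % inhibition of FRET ratio versus controls; Schedule: 5 min preincubation and 15 min binding, 25 °C.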
PTPN22 inh 2 = LYP (human) phosphatase inhibition. inhibition, % at 2 µM. 96,000 tested, 0.21% active. AID 640. recombinant LYP catalytic domain, DiFMUP fluorescence;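 active means inhibition at 2 µM at or above a set limit, the screen mean plus 3 SD, cut at about 24% in these data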;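 further: 0% = DMSO with enzyme and 100% = enzyme fully blocked by orthovanadate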
PLK1 confirm = confirmation of human PLK1 kinase inhibitors; shares compounds with PLK1 kinase inh; recombinant PLK1 kinase, TR-FRET peptide phosphorylation; inhibition, % at 10 µM; 210 tested, 20% active;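 active means inhibition at or above 50% in each of two repeat confirmation tests; inconclusive means one repeat below 50% inhibition, the other above; inactive means both repeats at or below 50% inhibition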;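 further: 0% = DMSO max control and 100% = H-89 kinase-blocked min control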
TR-FRET interf = counter-screen for Plk1 inhibitors: compound assay interference | inhibition (interference), % at 10 µM | 210 tested, under 10 active | shares compounds with PLK1 kinase inh | Plk1 TR-FRET assay interference, compound added post-reaction;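 active means both duplicate runs show 50% or greater inhibition; inconclusive means only one duplicate run shows over 50% inhibition; inactive means both runs show under 50% inhibition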;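 further: 0% = DMSO max control and 100% = H-89 min control inhibited reaction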
PBD redox DR = generates H2O2 by redox cycling, flagging false Plk1 PBD hits. EC50, µM. AID 876. shares compounds with Plk1 PBD FP. redox cycling H2O2 generation, DTT, counter-screen. 120 tested, under 10 active
PTPN22 act conf = LYP (PTPN22) phosphatase activation confirmation; shares compounds with LYP act; Recombinant LYP, DIFMUP fluorescence; zero set by plate's median compound well; activation, % at 2 µM; 100 tested, under 10 active; AID 1031
Numbers without * were called inactive; i = inactive; ? = inconclusive; . = no result given; [ ] = remark or other dose. Sampled rows, rich in hits. Any-hit rate of the full collection: about 2.7%. Unless noted, how the calls were made is not given here.

SMILES	LYP act	PLK1 kinase inh	PLAP activator	Plk1 PBD FP	Rev-RRE block	PTPN22 inh 2	others
CNCCc1nc(N)n[nH]1	1	-10	1	8	3	0
OC12Oc3ccccc3C=C1N1CCC2CC1 (centres undefined)	-7	1	1	-3	6	6
Cc1nc2c(=O)n(C)c(=O)nc-2n(C)n1	-33	-12	.	116*	7	32*	PBD redox DR=1.6*
Cc1ccc(C(=O)C2CN(C)CC2C(=O)c2ccc(C)cc2)cc1 (centres undefined)	10	-12	1.4	-2	8	-8
O=C1C(=O)c2ccccc2-c2ccccc21	-6	3	0.8	95*	7	6	PBD redox DR=>50
COc1ccc(-n2c(=O)[nH]c3ccccc3c2=O)cc1	-12	-7	0.9	32	4	15
COc1ccccc1CCNC1CCC(C(C)(C)C)CC1 (centres undefined)	-4	-4	1.4	6	4	6
CCOC(=O)C1CCN(/C=C2/C(=O)NC(=O)N(Cc3ccco3)C2=O)CC1	.	.	1	.	.	.
CCSc1nnc([C@@H](N)Cc2c[nH]c3ccccc23)o1	-3	-10	1	19	0	1
COc1ccc(Cn2c(N)c(C(=O)NCc3ccco3)c3nc4ccccc4nc32)cc1OC	-6	72*	1.5	-13	31	5	PLK1 confirm=71*;TR-FRET interf=-43
CC1CCN(S(=O)(=O)c2ccc(NN=C(C#N)C#N)cc2)CC1	-24	-21	1.1	-1	7	26*
O=S(=O)(c1ccccc1)N1CCCCC1c1cccnc1 (centres undefined)	4	-1	1.1	5	2	0
C/C(=C\c1ccc(N(C)C)cc1)[N+](=O)[O-]	9	-23	0.8	33	73*	-6
CCOC(=O)c1ccc(NC(=O)c2c(O)[nH]c(=O)[nH]c2=O)cc1	-8	9	1.1	59*	140*[fluorescence artefact?]	6	PBD redox DR=>50
Cc1ccc(N2C(=O)/C(=C/c3ccc(CN(CCC#N)S(C)(=O)=O)o3)C(=O)NC2=S)cc1C	-1	-15	1.4	-61	29	6
CN1/C(=C\C=C\C2=[N+](C)c3ccc4ccccc4c3C2(C)C)C(C)(C)c2ccccc21	-31	86*	0.6	-4	i	33*	PLK1 confirm=?;TR-FRET interf=11
CC(C)CCC1(CN2CCCC2=O)C(=O)NC(=O)NC1=O	39*	-4	0.9	-21	2	-36	PTPN22 act conf=5
O=C1c2ccccc2C(=O)N1Cc1nc2ccccc2c(=O)n1-c1cccnc1	-4	-12	0.8	-14	1	4
